This passage reports EC50 results from ChEMBL document CHEMBL1123471, “Dopamine receptor agonists: 3-allyl-6-chloro-2,3,4,5-tetrahydro- 1-(4-hydroxyphenyl)-1H-3-benzazepine-7,8-diol and a series of related 3-benzazepines” (J Med Chem, 1986).

Molecules are shown by their SMILES. Where a name gives a salt, the structure may show the parent alone.

What all share (assay type): functional, organism-based
For test [1], the species on record is Oryctolagus cuniculus. Description: Inhibition of the constrictor response to electrical stimulation in rabbit ear artery. A digest of the protocol: (§1)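 Isolated perfused rabbit ear artery in Krebs-Henseleit (95% O2/5% CO2, 35 °C, pH 7.4), stabilized ≥1 h. Sympathetic nerves field-stimulated every 4 min (0.7-ms pulses, 75 V, 10-15 Hz trains of 300-500 ms). Compound superfused at increasing concentrations, 4 min each. Read-out is the rise in perfusion pressure; IC50 from least-squares curves.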

Test [2] is filed under the species Rattus norvegicus. Description: Concentration necessary to cause 50% increase in cAMP formation(by adenylate cyclase) relative to the maximum increase caused by the compound. The method, boiled down: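 Rat caudate homogenate (male Charles River rats, 225-300 g), made at 0 °C in 50 mM Tris-maleate pH 7.4 with 2 mM EGTA; incubated with test compound at increasing concentrations, 2 mM MgSO4, 5 mM aminophylline, and [14C]ATP (final 0.65 mM) for 3 min at 30 °C. [14C]cAMP isolated on alumina/Dowex columns and counted; quadruplicates; least-squares dose-response curves.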
A general note: Cyclic AMP is a second messenger, typically raised through Gs and lowered through Gi signalling.

Test [3] is filed under the species Oryctolagus cuniculus. Description: Concentration necessary to inhibit 50% of the constrictor response to electrical stimulation in rabbit ear artery; I=Inactive. A digest of the protocol: as §1

Molecule `Oc1cc2c(cc1O)CCNCC2` came in with an EC50 in test [1] of 12 nM. Same read-out and setting: the result for `NC1CCc2cc(O)c(O)cc2C1` (stereo not given) reads 17 nM. For `C=CCN1CCc2c(cc(O)c(O)c2Cl)[C@@H](c2ccc(O)cc2)C1`, the EC50 was 84 nM in test [1] and 9 nM in test [2]. For `C=CCN1CCc2c(cc(O)c(O)c2Cl)C(c2cccc(O)c2)C1` (stereo not given) the same measures were 760 nM and 125 nM. Regarding `CN1CCc2c(cc(O)c(O)c2Cl)C(c2ccc(O)cc2)C1` (stereo not given), the EC50 was 90 nM in test [1] and around 10000 nM in test [2]. In turn, `C/C=C/CN1CCc2c(cc(O)c(O)c2Cl)C(c2ccc(O)cc2)C1` (stereo not given) came in with an EC50 in test [1] of 10000 nM.

Regarding `C#CCN1CCc2c(cc(O)c(O)c2Cl)C(c2ccc(O)cc2)C1` (stereo not given), the EC50 was determined as 2700 nM in test [1] and 640 nM in test [2].

In test [1], `NCCc1ccc(O)c(O)c1` [DOPAMINE] registered an EC50 of 38 nM.

Regarding `Oc1ccc(C2CN(C/C=C/c3ccccc3)CCc3c2cc(O)c(O)c3Cl)cc1` (stereo not given), the EC50 entry in test [3] is listed as “Not Active”. With `CCCCN(CCC)CCc1ccc(O)c(O)c1`, the EC50 in test [1] turned out to be 48 nM.

Turning to `CCCN(CCC)CCc1ccc(O)c(O)c1`, the EC50 in test [1] amounted to 60 nM. On the same count and under the same terms, the result for `CN1CCc2cccc3c2[C@H]1Cc1ccc(O)c(O)c1-3` [APOMORPHINE] reads 44 nM. For the molecule `C=CCN1CCc2c(cc(O)c(O)c2Cl)C(c2ccc(O)cc2)C1` (stereo not given), the EC50 in test [1] is 122 nM; in test [2], 15 nM. As for `Oc1ccc(C2CNCCc3c2cc(O)c(O)c3Cl)cc1` (stereo not given) [FENOLDOPAM MESYLATE], the EC50 in test [1] is 1000 nM; in test [2] it was 57 nM. On the same counts, the results for `Oc1ccc(C2CN(CC3CC3)CCc3c2cc(O)c(O)c3Cl)cc1` (stereo not given) are 1700 nM and 1100 nM. Regarding `C=CCN1CCc2c(cc(O)c(O)c2Cl)[C@H](c2ccc(O)cc2)C1`, the figures for the EC50 in test [1] and in test [2] were 3000 nM and above 10000 nM, respectively.

As for `OCCN1CCc2c(cc(O)c(O)c2Cl)C(c2ccc(O)cc2)C1` (stereo not given), the values for the EC50 in test [1] and in test [2] were 500 nM and 1000 nM, respectively. For `CCCN1CCc2c(cc(O)c(O)c2Cl)C(c2ccc(O)cc2)C1` (stereo not given) the same measures were 1000 nM and 550 nM. In turn, `OCC(O)CN1CCc2c(cc(O)c(O)c2Cl)C(c2ccc(O)cc2)C1` (stereo not given) displayed an EC50 in test [1] above 10000 nM. Same read-out and setting: the result for `CCCN(CCC)CCc1ccc(O)c2c1CC(=O)N2` [SKF-89124A] reads 2 nM.
